In ChEMBL document CHEMBL1255255, “Highly variable penicillin resistance determinants PBP 2x, PBP 2b, and PBP 1a in isolates of two Streptococcus pneumoniae clonal groups, Poland 23F-16 and Poland 6B-20” (2008):
Positions count from the first letter of the chain named. Converted amounts (≈) assume the structure as drawn. The source made the active and inactive calls. The rule behind the calls is not given here.

Experiments:
[1] = molecular target: T1, Penicillin-binding protein 2x (Streptococcus pneumoniae serotype 4 (strain ATCC BAA-334 / TIGR4)) (UniProt P14677); assay: Binding affinity to PBP 2x in Streptococcus pneumoniae isolate 909 at 1.1 ng/ml to 1.1 ug /ml
T1 sequence (whole entry): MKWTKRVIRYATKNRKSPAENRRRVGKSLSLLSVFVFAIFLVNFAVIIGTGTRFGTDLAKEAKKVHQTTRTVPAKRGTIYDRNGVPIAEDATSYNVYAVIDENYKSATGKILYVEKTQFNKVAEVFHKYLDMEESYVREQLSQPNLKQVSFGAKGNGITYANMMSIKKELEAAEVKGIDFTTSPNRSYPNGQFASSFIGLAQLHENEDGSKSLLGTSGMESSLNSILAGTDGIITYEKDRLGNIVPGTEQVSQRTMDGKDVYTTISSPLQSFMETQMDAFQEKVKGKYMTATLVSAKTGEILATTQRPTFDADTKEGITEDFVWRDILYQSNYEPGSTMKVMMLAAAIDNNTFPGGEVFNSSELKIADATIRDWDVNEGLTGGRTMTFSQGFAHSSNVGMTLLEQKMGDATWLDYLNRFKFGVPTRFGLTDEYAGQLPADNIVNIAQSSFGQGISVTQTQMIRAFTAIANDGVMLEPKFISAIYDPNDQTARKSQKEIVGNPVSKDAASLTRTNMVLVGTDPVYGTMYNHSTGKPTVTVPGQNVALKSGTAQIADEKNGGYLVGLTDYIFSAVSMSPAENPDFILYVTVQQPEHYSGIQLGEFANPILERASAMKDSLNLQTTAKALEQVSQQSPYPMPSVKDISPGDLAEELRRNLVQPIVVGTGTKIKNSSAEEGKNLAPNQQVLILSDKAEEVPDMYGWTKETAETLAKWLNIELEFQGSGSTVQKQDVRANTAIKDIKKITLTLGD
Summary of the method: (§1)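 Cells grown at 37°C without aeration in C medium with 0.2% yeast extract, monitored by nephelometry, harvested at 80 to 100 nephelometry units and resuspended in 20 mM sodium phosphate (pH 7.2) with 0.2% Triton X-100. Lysate aliquots labeled with decreasing Bocillin FL (1.1, 0.36, 0.11, 0.036 μg/ml, onward) for 30 min at 37°C. PBPs were resolved by SDS-PAGE (7.5% resolving gel) and read by fluorescence imaging.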

[2] = molecular target: T2, Penicillin-binding protein 1A (Streptococcus pneumoniae serotype 4 (strain ATCC BAA-334 / TIGR4)) (UniProt Q04707); assay: Binding affinity to PBP 1a in Streptococcus pneumoniae isolate k-637 at 1.1 ng/ml to 1.1 ug /ml; summary of the method: as §1
T2 sequence (whole entry): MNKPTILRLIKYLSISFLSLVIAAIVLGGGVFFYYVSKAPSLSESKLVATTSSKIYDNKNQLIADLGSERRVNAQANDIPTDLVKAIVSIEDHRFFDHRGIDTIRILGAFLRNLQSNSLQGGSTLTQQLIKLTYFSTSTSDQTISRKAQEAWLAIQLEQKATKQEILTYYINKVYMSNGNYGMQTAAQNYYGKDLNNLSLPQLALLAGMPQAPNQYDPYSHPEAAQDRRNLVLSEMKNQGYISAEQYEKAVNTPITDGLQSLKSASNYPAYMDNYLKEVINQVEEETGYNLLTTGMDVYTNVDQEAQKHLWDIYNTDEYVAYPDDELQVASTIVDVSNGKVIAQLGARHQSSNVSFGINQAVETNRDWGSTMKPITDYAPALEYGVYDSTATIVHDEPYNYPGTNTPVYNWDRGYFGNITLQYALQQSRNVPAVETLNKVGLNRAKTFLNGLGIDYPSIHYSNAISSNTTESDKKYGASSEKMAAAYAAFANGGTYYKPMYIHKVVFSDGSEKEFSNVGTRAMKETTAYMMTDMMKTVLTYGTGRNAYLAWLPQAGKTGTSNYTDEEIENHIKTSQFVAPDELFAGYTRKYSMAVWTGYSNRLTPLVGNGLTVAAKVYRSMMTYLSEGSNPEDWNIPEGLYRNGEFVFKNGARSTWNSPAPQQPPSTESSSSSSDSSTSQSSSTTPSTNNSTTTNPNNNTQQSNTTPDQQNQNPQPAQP

[3] = molecular target: T3, Penicillin-binding protein 2X (Streptococcus pneumoniae R6) (UniProt P59676); assay: Binding affinity to PBP 2x in Streptococcus pneumoniae R6 at 1.1 ng/ml to 1.1 ug /ml; summary of the method: as §1
T3 sequence (whole entry): T1 sequence (whole entry) with T385M

[4] = molecular target: T1, Penicillin-binding protein 2x (Streptococcus pneumoniae serotype 4 (strain ATCC BAA-334 / TIGR4)); assay: Binding affinity to PBP 2x in Streptococcus pneumoniae isolate k-421 at 1.1 ng/ml to 1.1 ug /ml; summary of the method: as §1
[5] = test system: Streptococcus pneumoniae; assay: Antimicrobial activity against Streptococcus pneumoniae isolate k-585 obtained from bronchoalveolar lavage fluid of patient; assay type: functional; conditions: isolate k-585, Lung
[6] = test system: Streptococcus pneumoniae; assay: Antimicrobial activity against Streptococcus pneumoniae isolate 909 obtained from bronchoalveolar lavage fluid of patient; assay type: functional; conditions: isolate 909, Lung
[7] = test system: Streptococcus pneumoniae; assay: Antimicrobial activity against Streptococcus pneumoniae ATCC BAA-612; assay type: functional
[8] = test system: Streptococcus pneumoniae; assay: Antimicrobial activity against Streptococcus pneumoniae isolate 40 obtained from blood of patient; assay type: functional
[9] = test system: Streptococcus pneumoniae; assay: Antimicrobial activity against Streptococcus pneumoniae isolate 2907 obtained from sinusitis of patient; assay type: functional
[10] = test system: Streptococcus pneumoniae; assay: Antimicrobial activity against Streptococcus pneumoniae isolate 657 obtained from sputum of patient; assay type: functional
[11] = test system: Streptococcus pneumoniae; assay: Antimicrobial activity against Streptococcus pneumoniae ATCC BAA-343; assay type: functional
[12] = test system: Streptococcus pneumoniae; assay: Antimicrobial activity against Streptococcus pneumoniae isolate k-598 obtained from bronchoalveolar lavage fluid of patient; assay type: functional; conditions: Lung
[13] = test system: Streptococcus pneumoniae; assay: Antimicrobial activity against Streptococcus pneumoniae isolate 187 obtained from bronchoalveolar lavage fluid of patient; assay type: functional; conditions: isolate 187, Lung
[14] = test system: Streptococcus pneumoniae; assay: Antimicrobial activity against Streptococcus pneumoniae isolate k-421 obtained from ear of patient; assay type: functional
[15] = test system: Streptococcus pneumoniae; assay: Antimicrobial activity against Streptococcus pneumoniae isolate 4134 obtained from sputum of patient; assay type: functional
[16] = test system: Streptococcus pneumoniae; assay: Antimicrobial activity against Streptococcus pneumoniae isolate 2904 obtained from blood of patient; assay type: functional
[17] = test system: Streptococcus pneumoniae; assay: Antimicrobial activity against Streptococcus pneumoniae isolate k-637 obtained from CSF of patient; assay type: functional

SMILES | Activity [1] | Activity [2] | Activity [3] | Activity [4] | MIC [5] | MIC [6] | MIC [7] | MIC [8] | MIC [9] | MIC [10] | MIC [11] | MIC [12] | MIC [13] | MIC [14] | MIC [15] | MIC [16] | MIC [17]
Cc1cc(C)n2c1C=C1C=CC(CCC(=O)Nc3ccc(OCC(=O)N[C@@H]4C(=O)N5[C@@H]4SC(C)(C)[C@@H]5C(=O)O)cc3)=[N+]1[B-]2(F)F | inactive | Active | inactive | inactive | – | – | – | – | – | – | – | – | – | – | – | – | –
CC1(C)S[C@@H]2[C@H](NC(=O)[C@H](N)c3ccc(O)cc3)C(=O)N2[C@H]1C(=O)O [AMOXICILLIN] | – | – | – | – | 4 µg/mL (≈ 10.9 µM) | 8 µg/mL (≈ 21.9 µM) | 0.12 µg/mL (≈ 0.328 µM) | 8 µg/mL (≈ 21.9 µM) | 0.25 µg/mL (≈ 0.684 µM) | 0.06 µg/mL (≈ 0.164 µM) | 2 µg/mL (≈ 5.47 µM) | 16 µg/mL (≈ 43.8 µM) | 16 µg/mL (≈ 43.8 µM) | 2 µg/mL (≈ 5.47 µM) | 1 µg/mL (≈ 2.74 µM) | 2 µg/mL (≈ 5.47 µM) | 2 µg/mL (≈ 5.47 µM)
CO/N=C(\C(=O)N[C@@H]1C(=O)N2C(C(=O)[O-])=C(C[N+]3(C)CCCC3)CS[C@H]12)c1csc(N)n1 [CEFEPIME] | – | – | – | – | 1 µg/mL (≈ 2.08 µM) | 1 µg/mL (≈ 2.08 µM) | 0.25 µg/mL (≈ 0.52 µM) | 1 µg/mL (≈ 2.08 µM) | 0.25 µg/mL (≈ 0.52 µM) | 0.06 µg/mL (≈ 0.125 µM) | 4 µg/mL (≈ 8.32 µM) | 8 µg/mL (≈ 16.6 µM) | 2 µg/mL (≈ 4.16 µM) | 1 µg/mL (≈ 2.08 µM) | 1 µg/mL (≈ 2.08 µM) | 1 µg/mL (≈ 2.08 µM) | 2 µg/mL (≈ 4.16 µM)
CO/N=C(\C(=O)N[C@@H]1C(=O)N2C(C(=O)O)=C(COC(C)=O)CS[C@H]12)c1csc(N)n1 [CEFOTAXIME] | – | – | – | – | 1 µg/mL (≈ 2.2 µM) | 2 µg/mL (≈ 4.39 µM) | 0.06 µg/mL (≈ 0.132 µM) | 4 µg/mL (≈ 8.78 µM) | 0.25 µg/mL (≈ 0.549 µM) | 0.06 µg/mL (≈ 0.132 µM) | 4 µg/mL (≈ 8.78 µM) | 16 µg/mL (≈ 35.1 µM) | 8 µg/mL (≈ 17.6 µM) | 2 µg/mL (≈ 4.39 µM) | 0.5 µg/mL (≈ 1.1 µM) | 4 µg/mL (≈ 8.78 µM) | 1 µg/mL (≈ 2.2 µM)
CO/N=C(\C(=O)N[C@@H]1C(=O)N2C(C(=O)O)=C(CSc3nc(=O)c(O)nn3C)CS[C@H]12)c1csc(N)n1 [CEFTRIAXONE] | – | – | – | – | 0.25 µg/mL (≈ 0.451 µM) | 1 µg/mL (≈ 1.8 µM) | 0.06 µg/mL (≈ 0.108 µM) | 4 µg/mL (≈ 7.21 µM) | 0.25 µg/mL (≈ 0.451 µM) | 0.06 µg/mL (≈ 0.108 µM) | 4 µg/mL (≈ 7.21 µM) | 4 µg/mL (≈ 7.21 µM) | 4 µg/mL (≈ 7.21 µM) | 1 µg/mL (≈ 1.8 µM) | 0.25 µg/mL (≈ 0.451 µM) | 2 µg/mL (≈ 3.61 µM) | 0.5 µg/mL (≈ 0.902 µM)
CO/N=C(\C(=O)N[C@@H]1C(=O)N2C(C(=O)O)=C(COC(N)=O)CS[C@H]12)c1ccco1 [CEFUROXIME] | – | – | – | – | 2 µg/mL (≈ 4.71 µM) | 8 µg/mL (≈ 18.9 µM) | 0.12 µg/mL (≈ 0.283 µM) | 32 µg/mL (≈ 75.4 µM) | 0.25 µg/mL (≈ 0.589 µM) | 0.12 µg/mL (≈ 0.283 µM) | 8 µg/mL (≈ 18.9 µM) | > 32 µg/mL | > 32 µg/mL | 2 µg/mL (≈ 4.71 µM) | 2 µg/mL (≈ 4.71 µM) | 16 µg/mL (≈ 37.7 µM) | 4 µg/mL (≈ 9.43 µM)
C[C@@H](O)[C@H]1C(=O)N2C(C(=O)O)=C(S[C@@H]3CN[C@H](C(=O)N(C)C)C3)[C@H](C)[C@H]12 [MEROPENEM] | – | – | – | – | 0.25 µg/mL (≈ 0.652 µM) | 0.25 µg/mL (≈ 0.652 µM) | 0.06 µg/mL (≈ 0.156 µM) | 0.5 µg/mL (≈ 1.3 µM) | 0.12 µg/mL (≈ 0.313 µM) | 0.06 µg/mL (≈ 0.156 µM) | 0.5 µg/mL (≈ 1.3 µM) | 0.5 µg/mL (≈ 1.3 µM) | 0.5 µg/mL (≈ 1.3 µM) | 0.25 µg/mL (≈ 0.652 µM) | 0.25 µg/mL (≈ 0.652 µM) | 0.5 µg/mL (≈ 1.3 µM) | 0.5 µg/mL (≈ 1.3 µM)
CC1(C)S[C@@H]2[C@H](NC(=O)Cc3ccccc3)C(=O)N2[C@H]1C(=O)O [PENICILLIN G] | – | – | – | – | 4 µg/mL (≈ 12 µM) | 4 µg/mL (≈ 12 µM) | 0.12 µg/mL (≈ 0.359 µM) | 8 µg/mL (≈ 23.9 µM) | 0.5 µg/mL (≈ 1.5 µM) | 0.12 µg/mL (≈ 0.359 µM) | 8 µg/mL (≈ 23.9 µM) | 8 µg/mL (≈ 23.9 µM) | 8 µg/mL (≈ 23.9 µM) | 2 µg/mL (≈ 5.98 µM) | 2 µg/mL (≈ 5.98 µM) | 4 µg/mL (≈ 12 µM) | 8 µg/mL (≈ 23.9 µM)
